Assay results: ChEMBL document CHEMBL1145814, “Antiretroviral activity of semisynthetic derivatives of glycopeptide antibiotics” (J Med Chem, 2003)
Converted amounts (≈) assume the structure as drawn.

Key:
CCRF-CEM = assay: Inhibitory concentration against proliferation of human T-lymphocytic (CEM) cells; assay type: functional, cell-based; conditions: Homo sapiens, CCRF-CEM
Summary of the method: (§1)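 (5–7.5) × 10^4 cells per well were incubated with test compound at 37 °C in a humidified CO2 atmosphere. L1210 murine leukemia cells grew for 48 h, and CEM and Molt4/clone 8 human lymphocytes grew for 72 h. Cells were then counted with a Coulter counter. IC50 is the concentration inhibiting proliferation by 50%.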

[1] = system: Human immunodeficiency virus 2; assay: Concentration required to protect human T-lymphocytic cells against the cytopathogenicity of HIV-2; assay type: functional, organism-based; conditions: Human immunodeficiency virus 2
[2] = system: Human immunodeficiency virus 1; assay: Effective concentration of compound required to protect human T-lymphocytic cells against the cytopathogenicity of HIV-1; assay type: functional, organism-based; conditions: Human immunodeficiency virus 1
L1210 = assay: Inhibitory concentration of compound against proliferation of murine lukemia cells L1210 was determined; assay type: functional, cell-based; conditions: Mus musculus; summary of the method: as §1
MOLT-4 = assay: Inhibitory concentration of compound against proliferation of human T-lymphocytic cells MOLT-4/C8 was determined; assay type: functional, cell-based; summary of the method: as §1
Mus musculus [3] = species on record: Mus musculus; assay: Minimal inhibitory concentration required to cause a microscopic detectable alteration of C3H/3T3 embryo murine fibroblast cell morphology; assay type: functional
Summary of the method: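 Uninfected C3H/3T3 murine embryo fibroblast cultures were exposed to test compound and checked microscopically for changes in cell morphology. The MIC is the concentration causing a microscopically detectable alteration of morphology.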

Mus musculus [4] = species on record: Mus musculus; assay: Effective concentration of compound required to protect C3H/3T3 embryo murine fibroblasts against the MSV induced transformation; assay type: functional, organism-based; conditions: Mus musculus, C3H/3T3
Summary of the method: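 Monolayer murine embryo fibroblast C3H/3T3 cultures were infected with Moloney murine sarcoma virus at 75 focus-forming units and cultured with test compound. Transformation was examined microscopically on day 6 postinfection. EC50 is the concentration protecting cells against MSV-induced transformation by 50%.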

Structure (SMILES) | IC50 (CCRF-CEM) [µM] | EC50 [1] [µM] | EC50 [2] [µM] | IC50 (L1210) [µM] | IC50 (MOLT-4) [µM] | MIC (Mus musculus [3]) [µM] | EC50 (Mus musculus [4]) [µM]
CCCCCCCCCCNCc1c(O)cc2c(c1O)-c1cc(ccc1O)[C@H]1NC(=O)[C@@H]3NC(=O)[C@H](CC(N)=O)NC(=O)[C@H](NC(=O)[C@@H](CC(C)C)NC)[C@H](O)c4ccc(c(Cl)c4)Oc4cc3cc(c4O[C@@H]3O[C@H](CO)[C@@H](O)[C@H](O)[C@H]3O[C@H]3C[C@](C)(N)[C@@H](O)[C@H](C)O3)Oc3ccc(cc3)[C@@H](O[C@H]3C[C@](C)(N)[C@@H](O)[C@H](C)O3)[C@H](NC1=O)C(=O)N[C@@H]2C(=O)O | 24 | > 20 | > 20 | 19 | 27 |  | 
CNC(=O)[C@H]1NC(=O)[C@H]2NC(=O)[C@H](NC(=O)[C@@H]3NC(=O)[C@H](CC(N)=O)NC(=O)[C@H](NC(=O)[C@@H](CC(C)C)NC)[C@H](O)c4ccc(c(Cl)c4)Oc4cc3cc(c4O[C@@H]3O[C@H](CO)[C@@H](O)[C@H](O)[C@H]3O[C@H]3C[C@](C)(N)[C@@H](O)[C@H](C)O3)Oc3ccc(cc3)[C@H]2O[C@H]2C[C@](C)(N)[C@@H](O)[C@H](C)O2)c2ccc(O)c(c2)-c2c(O)cc(O)cc21 | > 500 | > 250 | > 250 | > 500 | > 500 |  | 
CN[C@@H](CC(C)C)C(=O)NC1C(=O)N[C@@H](CC(N)=O)C(=O)NC2C(=O)NC3C(=O)NC(C(=O)N[C@@H](C(=O)O)c4cc(O)cc(O)c4-c4cc3ccc4O)C(O)c3ccc(c(Cl)c3)Oc3cc2cc(c3O)Oc2ccc(cc2Cl)C1O (stereo partly specified) | > 500 | > 250 | 65 | > 500 | > 500 | > 100 | > 100
O=CC(=O)c1[nH]c2ccccc2c1NC1C(=O)NC2Cc3ccc(c(Cl)c3)Oc3cc4cc(c3O)Oc3ccc(cc3Cl)C(O)C3NC(=O)C(NC(=O)C4NC(=O)C(NC2=O)c2cc(O)cc(c2)Oc2cc1ccc2O)c1ccc(O)c(c1)-c1c(O)cc(O)cc1[C@H](C(=O)O)NC3=O (stereo partly specified) | 108 | 15 | 10 | 192 | 108 | > 100 | 4.4
COC(=O)[C@@H]1NC(=O)C2NC(=O)C(NC(=O)C(N)c3cc(Oc4ccc(CC(NC(=O)OCc5ccccc5)C(=O)O)cc4Cl)c(O)c(c3)Oc3ccc(cc3Cl)C2O)c2ccc(O)c(c2)-c2c(O)cc(O)cc21 (stereo partly specified) | > 500 | 85 | 25 | > 500 | > 500 |  | 
COC(=O)[C@@H]1NC(=O)C2NC(=O)C(NC(=O)C(NC(=O)OC(C)(C)C)c3cc(Oc4ccc(CC(NC(=O)OCc5ccccc5)C(=O)O)cc4Cl)c(O)c(c3)Oc3ccc(cc3Cl)C2O)c2ccc(O)c(c2)-c2c1cc(O)c(CNC1C3CC4CC(C3)CC1C4)c2O (stereo partly specified) | 240 | 11 | 17 | 95 | 122 | > 100 | 26
COC(=O)[C@@H]1NC(=O)C2NC(=O)C(NC(=O)C3NC(=O)C4NC(=O)C(NC(=O)C(N)c5ccc(O)c(c5)Oc5cc4cc(O)c5C)C(O)c4ccc(cc4)Oc4cc3cc(c4O)Oc3ccc(cc3)C2O)c2ccc(O)c(c2)-c2c(O)cc(O)cc21 (stereo partly specified) | > 100 | > 50 | 25 |  |  | > 100 | 19
CNC1C(=O)NC2Cc3ccc(cc3)Oc3cc4cc(c3O[C@@H]3O[C@@H](C(=O)O)[C@@H](O)[C@H](O)[C@@H]3N)Oc3ccc(cc3Cl)C(O)C3NC(=O)C(NC(=O)C4NC(=O)C(NC2=O)c2cc(cc(O)c2Cl)Oc2cc1ccc2O)c1ccc(O)c(c1)-c1c(O[C@H]2O[C@H](CO)[C@@H](O)[C@@H](O)[C@@H]2O)cc(O)cc1[C@H](C(=O)O)NC3=O (stereo partly specified) | > 500 | > 250 | > 250 | > 500 | > 500 | > 100 | > 100
CCCCc1ccc(CN2CCN(Cc3c(O)cc4c(c3O)-c3cc(ccc3O)C3NC(=O)C5NC(=O)C6NC(=O)C(Cc7ccc(cc7)Oc7cc5cc(c7OC5OC(C(=O)O)C(O)C(O)C5N)Oc5ccc(cc5Cl)C(O)C(NC3=O)C(=O)N[C@H]4C(=O)O)NC(=O)C(NC)c3ccc(O)c(c3)Oc3cc(O)c(Cl)c6c3)CC2)cc1 (stereo partly specified) | 106 | > 50 | 20 | 20 | > 50 | 100 (≈ 163 µg/mL) | 6.9
CCCCCCCCCCNCc1c(O)cc2c(c1O)-c1cc(ccc1O)C1NC(=O)C3NC(=O)C4NC(=O)C(Cc5ccc(c(Cl)c5)Oc5cc3cc(c5O)Oc3ccc(cc3Cl)C(O)C(NC1=O)C(=O)N[C@H]2C(=O)NCCCN(C)C)NC(=O)C(N)c1ccc(O)c(c1)Oc1cc(O)cc4c1 (stereo partly specified) | > 100 | 6.1 | 1.4 | 48 | > 100 |  | 
CCCCc1ccc(CNCc2c(O)cc3c(c2O)-c2cc(ccc2O)C2NC(=O)C4NC(=O)C5NC(=O)C(Cc6ccc(c(Cl)c6)Oc6cc4cc(c6O)Oc4ccc(cc4Cl)C(O)C(NC2=O)C(=O)N[C@H]3C(=O)O)NC(=O)C(NC(=O)OC(C)(C)C)c2ccc(O)c(c2)Oc2cc(O)cc5c2)cc1 (stereo partly specified) | 60 | 8.3 | 20 |  |  | > 100 | 7.6
CCCCCCCCCCNC(=O)[C@H]1NC(=O)[C@H]2NC(=O)[C@H](NC(=O)[C@@H]3NC(=O)[C@H](CC(N)=O)NC(=O)[C@H](NC(=O)[C@@H](CC(C)C)NC)[C@H](O)c4ccc(c(Cl)c4)Oc4cc3cc(c4O[C@@H]3O[C@H](CO)[C@@H](O)[C@H](O)[C@H]3O[C@H]3C[C@](C)(N)[C@@H](O)[C@H](C)O3)Oc3ccc(cc3)[C@H]2O[C@H]2C[C@](C)(N)[C@@H](O)[C@H](C)O2)c2ccc(O)c(c2)-c2c(O)cc(O)cc21 | 9.4 | > 10 | > 10 | 29 | 21 |  | 
O=C(NC1C(=O)NC2Cc3ccc(c(Cl)c3)Oc3cc4cc(c3O)Oc3ccc(cc3Cl)C(O)C3NC(=O)C(NC(=O)C4NC(=O)C(NC2=O)c2cc(O)cc(c2)Oc2cc1ccc2O)c1ccc(O)c(c1)-c1c(O)cc(O)cc1[C@H](C(=O)O)NC3=O)OCC1c2ccccc2-c2ccccc21 (stereo partly specified) | 114 | 15 | 17 |  |  | 100 (≈ 142 µg/mL) | 10
CCCCOc1ccc(CNC2C(Oc3c4cc5cc3Oc3ccc(cc3Cl)C(O)C3NC(=O)C(NC(=O)C5NC(=O)C5NC(=O)C(Cc6ccc(cc6)O4)NC(=O)C(N(C)Cc4ccc(OCCCC)cc4)c4ccc(O)c(c4)Oc4cc(O)c(Cl)c5c4)c4ccc(O)c(c4)-c4c(O)cc(O)cc4[C@H](C(=O)NCCCN(C)C)NC3=O)OC(C(=O)NCCCN(C)C)C(O)C2O)cc1 (stereo partly specified) | 80 | > 10 | 5 | 20 | 18 | 20 (≈ 37.6 µg/mL) | > 4
CCCCc1ccc(CNC2C(Oc3c4cc5cc3Oc3ccc(cc3Cl)C(O)C3NC(=O)C(NC(=O)C5NC(=O)C5NC(=O)C(Cc6ccc(cc6)O4)NC(=O)C(NC)c4ccc(O)c(c4)Oc4cc(O)c(Cl)c5c4)c4ccc(O)c(c4)-c4c(cc(O)c(CN5CCN(Cc6ccc(-c7ccccc7)cc6)CC5)c4O)[C@H](C(=O)NCCCN(C)C)NC3=O)OC(C(=O)NCCCN(C)C)C(O)C2O)cc1 (stereo partly specified) | 212 | 20 | 3.5 | 25 | 35 | 20 (≈ 39.3 µg/mL) | > 4
CNC(=O)[C@@H]1NC(=O)C2NC(=O)C(NC(=O)C3NC(=O)C4NC(=O)C(Cc5ccc(c(Cl)c5)Oc5cc3cc(c5O)Oc3ccc(cc3Cl)C2O)NC(=O)C(NC(=O)OC23CC5CC(CC(C5)C2)C3)c2ccc(O)c(c2)Oc2cc(O)cc4c2)c2ccc(O)c(c2)-c2c(O)cc(O)cc21 (stereo partly specified) | 88 | 7.8 | 17 |  |  | 100 (≈ 139 µg/mL) | 8.7
NC1C(=O)NC2Cc3ccc(c(Cl)c3)Oc3cc4cc(c3O)Oc3ccc(cc3Cl)C(O)C3NC(=O)C(NC(=O)C4NC(=O)C(NC2=O)c2cc(O)cc(c2)Oc2cc1ccc2O)c1ccc(O)c(c1)-c1c(O)cc(O)cc1[C@H](C(=O)NC1C2CC4CC(C2)CC1C4)NC3=O (stereo partly specified) | 123 | 6 | 7 | 30 | 26 | > 100 | 2.1
